Data published in the RNAGym collection of RNA variant scans (doi:10.1126/science.aae0568).
This sample holds only a part of the variants without activity.

B1: tRNA (parent)
chain: GUUCCGUUGGCGUAAUGGUAACGCGUCUCCCUCCUAAGGAGAAGACUGCGGGUUCGAGUCCCGUACGGAACG

Variants of: B1
Experiment: yeast fitness relative to wild type (ratio to wild type); higher = fitter; tRNA-Arg(CCU), competitive growth, 37 C, YPD
Outline: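 Variants of the tRNA-Arg(CCU) gene, chemically synthesised with a 3% per-site mutation rate at 69 sites, were placed at the native genomic locus in Saccharomyces cerevisiae. The pooled strains were competed in YPD at 37°C for 24 hours in six parallel replicates. Gene amplicons from the start population and from each end population were read by 100-nucleotide paired-end sequencing. Darwinian fitness relative to wild type came from changes in genotype frequencies; genotypes needed ≥ 100 starting reads, and estimates < 0.5 were set to 0.5.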

Variant	yeast fitness
GAUCCGUUGGCGUAAUGGUACCGCGUCUCACUCCUAAGGAGAAGACUGAGGGUUCGAGUCCCGUACGGAACG [U2A A21C C30A C49A]	≤ 0.5
GAUCCGUUGGCGUAAUGGUAGCGCGUCUUCCUCCUAAGGUGAAGACUGCGGGUUCGAGUCCCAUACGGUACG [U2A A21G C29U A40U G63A A69U]	≤ 0.5
GAUCCGUUGGCGUAAUGGUAGCGCGUCUGCCUCCUAAGGAGAAGACUGAGGGUUCGAGUCCCGUACAGAACG [U2A A21G C29G C49A G67A]	≤ 0.5
GAUGCGUUGGCGUAAUGGUAACGCGUCUCCCUCCUAACGAGAAGUCUGCCGAUUCGAGUCCCGUACGGAACG [U2A C4G G38C A45U G50C G52A]	0.849
GAUCCGUUGGCGUAAUGGUAACGCGUCUCCCUCCUAAGGAGAAGUCUGCGGGUUCGAGUCCGGUACGGAACG [U2A A45U C62G]	≤ 0.5
GAUCCGUUGGCGUAAUGGUUACGCGUCUCCCUCAUAAGGAGAAGACUGCGGGUUCGAGUCUCGUUCGGAACG [U2A A20U C34A C61U A65U]	≤ 0.5
GAUACGUUGGCGUAAUGGUAACGCGUCUCCCUCAUAAGGAGACGAUUGCGGGUUCGAGUCCCGUACGGAACG [U2A C4A C34A A43C C46U]	≤ 0.5
GAUACGUUGGCGUAAUGGUAACGCGUCUCCCUCCUAAGGAGAAGAGUGCGGAUUCGAGUCCCGUACGGAUCG [U2A C4A C46G G52A A70U]	≤ 0.5
GAUUCGUUGGCGUAAUGGUAACGCGUCUCCCUCCUAAGGAGAACACUGCGGGUUCGAGUCACGUACGGAACG [U2A C4U G44C C61A]	≤ 0.5
GAUCCGUUGGCGUAAUGGUAACGCGUCUCCCUCCUACGGAGAAGACUGCGGGUUCGCGUUCCGUACGGAACG [U2A A37C A57C C60U]	≤ 0.5
GAUCCGUUGGCGUAAUGGUAACGCGUCUCCCUCCUAAGGAGAAGCCUGCGGGUUCGAGUCCCGUACGGACCG [U2A A45C A70C]	0.758
GAUCCGUUGGCGUAAUGGUACCGCGUCUCCGUCCUAAGGAGACGACUGCGGGUUCGAGUCCCGUACGGAACG [U2A A21C C31G A43C]	≤ 0.5
GAUCCGUUGGCGUAAUGGUAGCGCGUCUUCCUCCUAAGGUGAAGACUGCGGGUUCGAGUCCCGUACGGUACG [U2A A21G C29U A40U A69U]	0.59
GAUCCGUUGGCGUAAUGGUUACGCGUCUCACUCCUUAGGAGAAGACUGCGGGUUCGAGUUCCGUACGGCACG [U2A A20U C30A A36U C60U A69C]	≤ 0.5
GAUCCGUUGGCGUAAUGGUAUCGCGUCUCCCUCCUAAGGAGAAGACUGCGGGUACCAGUCCCGUACGGAACG [U2A A21U U54A G56C]	0.646
GAUACGUUGGCGUAAUGGUAAAGCGUCUCCCUCCUAAGGAGAAGACUGCGGGUUUGAGUCCCGUACGGAACG [U2A C4A C22A C55U]	≤ 0.5
GAUCCGUUGGCGUAAUGGUAACGCGUCUCCCUCCUAAGGAGAAGACUGCGGGUUCGCGUCCCGUACGGAACG [U2A A57C]	0.607
GAUCCGUUGGCGUAAUGGUAACGCGUCUCCCUCCUAAGGAGGGGACUGCAGGUUCGAGUCCCGUACGGAACG [U2A A42G A43G G50A]	0.541
GAUCCGUUGGCGUAAUGGUAACGCGUCUCCCUCCUAAGGAGAAGCCUGCGGGUUCGAGUCCCGUACGGAACG [U2A A45C]	0.933

Variant	yeast fitness
GAUCCGUUGGCGUAAUGGUACCGAGUCUCCCUACUAAGGAGAAGACUCCGGGUUCGAGUCCCGUACGGAACG [U2A A21C C24A C33A G48C]	≤ 0.5
GAUCCGUUGGCGUAAUGGUAGCGCGUCUCCCUCCUAAGGAGAACACUGCGGGUUCGAGGCUCGUACGGAACG [U2A A21G G44C U59G C61U]	≤ 0.5
GAUCCGUUGGCGUAAUGGUACCGCGUCUUCCUCCUAAGGAGAAGACUGCGAGUUCGAGUCCCGUACGGAACG [U2A A21C C29U G51A]	0.574
GAUCCGUUGGCGUAAUGGUAACGCGUCUCCCUCCUAAGGAGGAGACUGCGGGUUCGAGUCUCAUACGGAACG [U2A A42G C61U G63A]	≤ 0.5
GAUCCGUUGGCGUAAUGGUGACGCGUCUCCCUCCUAAGGAGAAGACUGCGGGUUGGAGUCCCGUACGGAACG [U2A A20G C55G]	0.537
GAUCCGUUGGCGUAAUGGUAGCGCGUCUCCCUCCUAAGGAAAGGACUGCGGGUUCGAGUCCCGUACGGAACG [U2A A21G G41A A43G]	≤ 0.5
GAUCCGUUGGCGUAAUGGUGACGCGUCUCCCUCAUAAGGAGAAGACUGUGGGUUCGAGUCCCGUACGGAACG [U2A A20G C34A C49U]	≤ 0.5
GAUCCGUUGGCGUAAUGGUUACGCGUCUCCCUCCUAAGGAGAAGACUGCGGGAUCGAGUACCGUACGGAACG [U2A A20U U53A C60A]	0.558
GAUCCGUUGGCGUAAUGGUAACGCGUCUCCCUCCUAAGGAGAAGACUGCGGGUUCGAGUCCCGUUCGGAACG [U2A A65U]	0.812
GAUCCGUUGGCGUAAUGGUAACGCGUCUCCCUCCUAAGGAGAAGACUGCGGGUUCGAGUCCCGUGCGGAACG [U2A A65G]	0.938
GAUCCGUUGGCGUAAUGGUAACGCGUCUCCCUCCUAAGGAGAAGACUGCGGGUUCGAGUCCCGUACGGACCG [U2A A70C]	1
GAUACGUUGGCGCAAUGGUAACGCGUCUCCCUCCUAAGGAGGAGACUGCGGGUUCGAGUCUCGUACGGAACG [U2A C4A U13C A42G C61U]	≤ 0.5
GAUUCGUUGGCGUAAUGGUAACGCCUCUCCCUCCUAAGGAGAAGACUGUGGGUUCGAGUCUCGUACGGAACG [U2A C4U G25C C49U C61U]	0.581
GAUCCGUUGGCGUAAUGGUGACGCGUCUACCUCCUAAGGAGAAGUCUGCGGGUUCGAGUCCCGUACGGAACG [U2A A20G C29A A45U]	0.538
GAUCCGUUGGCGUAAUGGUAACGCGUCUCCCUCCUAAGGAGGAGACUGCGGGUUCGAGUCCCGUACGGAACG [U2A A42G]	0.74
GAUCCGUUGGCGUAAUGGUAACGCGUCUCCCUCCUAAGGAGUAGACUGCGGGUUCGAGUCCCGUACGGAACG [U2A A42U]	0.864
GAUCCGUUGGCGUAAUGGUAACGCGUCUCCCUCCUAAGGAGCAGACUGCGGGUUCGAGUCCCGUACGGAACG [U2A A42C]	0.818
GAUGCGUUAGCGUAAUGGUAACGCGUCUCCCUCCUAAGGAGAAAACUGCGGGUCCGAGUCCCGUACGGAACG [U2A C4G G9A G44A U54C]	≤ 0.5
